Measured values published in ChEMBL document CHEMBL1158126, “Sodwanone and yardenone triterpenes from a South African species of the marine sponge Axinella inhibit hypoxia-inducible factor-1 (HIF-1) activation in both breast and prostate tumor cells” (J Nat Prod, 2006).

Columns and labels:
[1] = biological target: T1, Hypoxia inducible factors; HIF-1-alpha, HIF-2-alpha (Homo sapiens, UniProt Q16665+Q99814); experiment: Inhibition of hypoxia-induced HIF1 activation in human T47D cells by reporter gene assay; assay type: cell-based
Method in brief: (§1)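 Luciferase reporter cells (T47D or PC-3) transfected, treated with compound and exposed to hypoxia (1% O2:5% CO2:94% N2). Normoxic comparison at 5% CO2:95% air. Compounds from 10 mM isopropanol stocks, tested up to 30 μM. Luciferase activity measured.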

[2] = test system: DU-145; experiment: Cytotoxicity against human DU145 cells after 48 hrs by neutral red assay; assay type: functional, cell-based; conditions: DU-145, 48 h
Method in brief: (§2)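 Cells kept in DMEM/F12 with 10% FBS and antibiotics at 37° C, 5% CO2:95% air. Plated at 30,000 cells/well and grown 24 h. Compounds diluted in serum-free DMEM/F12 and added (n = 3). Incubated 48 h at 37° C under normoxia. Viability read by neutral red at OD540. % inhibition = 1 - OD540(treated)/OD540(control). Highest concentration tested 30 μM.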

[3] = test system: MDA-MB-231; experiment: Cytotoxicity against human MDA-MB-231 cells after 48 hrs by neutral red assay; assay type: functional, cell-based; conditions: MDA-MB-231, 48 h; method in brief: as §2
[4] = biological target: T1, Hypoxia inducible factors; HIF-1-alpha, HIF-2-alpha; experiment: Inhibition of hypoxia-induced HIF1 activation in human PC3 cells by reporter gene assay; assay type: cell-based; conditions: pc-3; method in brief: as §1
[5] = test system: T47D; experiment: Cytotoxicity against human T47D cells after 48 hrs by neutral red assay; assay type: functional, cell-based; method in brief: as §2
[6] = biological target: T1, Hypoxia inducible factors; HIF-1-alpha, HIF-2-alpha; experiment: Inhibition of 1,10 phenanthroline-induced HIF1 activation in human T47D cells by reporter gene assay; assay type: cell-based
Method in brief: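 Transfected T47D luciferase reporter cells. HIF-1 induced with the hypoxia mimetic 1,10-phenanthroline at 10 μM. Compounds from 10 mM isopropanol stocks, tested up to 30 μM. HIF-1 activity read as luciferase activity.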

[7] = test system: PC-3; experiment: Cytotoxicity against human PC-3 cells after 48 hrs by neutral red assay; assay type: functional, cell-based; conditions: PC-3, 48 h; method in brief: as §2

Row | IC50 [1] | IC50 [4] | IC50 [6] | SMILES | IC50 [2] | IC50 [3] | IC50 [5] | IC50 [7]
1 | 20 µM | > 30 µM | > 30 µM | CC1=C(CC[C@H]2[C@]3(C)CCC(=O)C(C)(C)O[C@H]3CC[C@]2(C)O)[C@@]2(C)CCC(=O)C(C)(C)C2=C(O)C1=O [SODWANONE A] | > 30 µM | > 30 µM | > 30 µM | > 30 µM
2 | > 30 µM | > 30 µM | > 30 µM | CC1=C(CC[C@@H]2[C@H](C)CC[C@@H]3OC(C)(C)C(=O)CC[C@]32C)[C@@]2(C)CCC(=O)C(C)(C)C2=C(O)C1=O [SODWANONE B] | > 30 µM | > 30 µM | > 30 µM | > 30 µM
3 | 20 µM | > 30 µM | 20 µM | CC1=C(CCC2=C(C)CC[C@@H]3OC(C)(C)[C@H](O)CC[C@@]23C)[C@]2(C)CCC(=O)C(C)(C)O[C@H]2CC1 [SODWANONE T] | > 30 µM | > 30 µM | > 30 µM | > 30 µM
4 | > 30 µM | > 30 µM | > 30 µM | CC1=C(CCC23CCC(=O)C(C)(C)C2=C(O)C(=O)C(C)=C3C)[C@]2(C)CCC(=O)C(C)(C)O[C@H]2CC1 (stereo partly drawn) [SODWANONE U] | > 30 µM | > 30 µM | > 30 µM | > 30 µM
5 | 15 µM | 15 µM | 15 µM | C[C@H]1CC[C@@H]2OC(C)(C)[C@@H](O)CC=C2[C@@]1(C)CC[C@]1(C)[C@@H](C)CC[C@@H]2OC(C)(C)[C@@]3(O)CC[C@]21O3 [SODWANONE V] | > 30 µM | 23 µM | > 30 µM | > 30 µM
6 | > 30 µM |  |  | CC(C)C(=O)CC[C@@]1(C)[C@@H]2CC[C@H](C)[C@@]1(CC[C@@]1(C)C3=CC[C@@H](O)C(C)(C)O[C@@H]3CC[C@H]1C)O2 [SODWANONE W] | > 30 µM | > 30 µM | > 30 µM | > 30 µM
7 | > 30 µM |  |  | C[C@H]1CC[C@@H]2OC(C)(C)C(=O)CC[C@@]2(C)[C@]12CC[C@@H]([C@@]1(C)CC[C@@H]3OC(C)(C)C(=O)CC[C@]31C)O2 [YARDENONE] | > 30 µM | > 30 µM | > 30 µM | > 30 µM

Second part, the compound before the results:

Row | SMILES | IC50 [1] | IC50 [4] | IC50 [6] | IC50 [2] | IC50 [3] | IC50 [5] | IC50 [7]
8 | C[C@H]1CC[C@@H]2OC(C)(C)C(=O)CC[C@@]2(C)[C@@]12O[C@H]([C@@]1(C)CC[C@@H]3OC(C)(C)C(=O)CC[C@]31C)C[C@H]2O | > 30 µM | > 30 µM | > 30 µM | > 30 µM | > 30 µM | > 30 µM | > 30 µM
9 | C=C1CC[C@@H]2OC(C)(C)[C@H](O)CC[C@@]2(C)[C@@H]1CC[C@]1(O)[C@@H](C)CC[C@@H]2OC(C)(C)C(=O)CC[C@]21C | 25 µM | > 30 µM | > 30 µM | > 30 µM | > 30 µM | > 30 µM | > 30 µM
10 | C=C1CC[C@@H]2OC(C)(C)[C@H](OC(C)=O)CC[C@@]2(C)[C@@H]1CC[C@]1(O)[C@@H](C)CC[C@@H]2OC(C)(C)C(=O)CC[C@]21C | 20 µM | > 30 µM | > 30 µM | > 30 µM | > 30 µM | 22 µM | > 30 µM
11 | CC1=C(CCC2=C(C)C(=O)C(O)=C3C(C)(C)C(=O)CC[C@]23C)[C@]2(C)CCC(=O)C(C)(C)O[C@H]2CC1 [10,11-DIHYDROSODWANONE B] | 20 µM | > 30 µM | 30 µM | > 30 µM | > 30 µM | > 30 µM | > 30 µM
